# High-throughput results deposited in PubChem by several laboratories.
# An excerpt weighted towards active compounds, which were near 3.1% of everything screened.
# PAFAH1B3 FP inh – PAFAH1B3 enzyme inhibitors, primary screen, biochemical, fluorescence polarization, human; Platelet-activating factor acetylhydrolase IB subunit alpha1 (Homo sapiens), Q15102; recombinant PAFAH1B3, FP-rhodamine probe; inhibition, % at 3.39 µM; hit rate 0.28% among 340,000; AID 492972, 2010;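 active means inhibition above the screen-wide average of all tested compounds plus 3 SD, cut at about 25% in these data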
# pPAFAH inh – pPAFAH enzyme inhibitors, primary screen, biochemical, fluorescence polarization, human; recombinant pPAFAH, FP-rhodamine probe fluorescence polarization; hit rate 1.5% among 330,000; AID 463082, 2010; inhibition, % at 3.39 µM; Platelet-activating factor acetylhydrolase (Homo sapiens), Q13093;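 active means inhibition above the mean inhibition across the screen plus 3 SD, cut at about 25% in these data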;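 further: inhibitors block binding of the rhodamine activity-based probe so polarization drops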
# Target sequence (Q13093 whole entry, looked up): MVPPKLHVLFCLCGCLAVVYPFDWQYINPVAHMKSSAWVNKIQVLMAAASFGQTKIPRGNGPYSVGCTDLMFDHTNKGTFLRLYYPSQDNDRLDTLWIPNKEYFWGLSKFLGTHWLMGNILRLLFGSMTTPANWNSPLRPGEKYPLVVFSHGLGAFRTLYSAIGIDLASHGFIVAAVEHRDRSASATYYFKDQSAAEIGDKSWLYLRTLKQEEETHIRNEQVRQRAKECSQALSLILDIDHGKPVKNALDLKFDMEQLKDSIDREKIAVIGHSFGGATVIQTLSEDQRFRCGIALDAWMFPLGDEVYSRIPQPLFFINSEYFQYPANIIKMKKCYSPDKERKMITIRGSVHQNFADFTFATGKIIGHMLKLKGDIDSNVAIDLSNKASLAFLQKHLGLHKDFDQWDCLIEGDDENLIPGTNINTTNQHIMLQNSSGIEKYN
# PAFAH2 inh – PAFAH2 enzyme inhibitors, primary screen, biochemical, fluorescence polarization, human | Platelet-activating factor acetylhydrolase 2, cytoplasmic (Homo sapiens), Q99487 | AID 492956, 2010 | inhibition, % at 3.39 µM | hit rate 0.99% among 340,000 | recombinant PAFAH2, FP-rhodamine activity probe;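 active means inhibition above the mean over all tested compounds plus 3 SD, cut at about 30% in these data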;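 further: inhibitors block probe labeling of enzyme so polarization drops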
# PAFAH1B2 FP inh – PAFAH1B2 enzyme inhibitors, primary screen, biochemical, fluorescence polarization, human; Platelet-activating factor acetylhydrolase IB subunit alpha2 (Homo sapiens), P68402; recombinant PAFAH1B2, FP-rhodamine activity probe; inhibition, % at 3.39 µM; hit rate 1.2% among 340,000;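 active means inhibition above the mean of all tested compounds plus 3 SD, cut at about 24% in these data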
# Target sequence (P68402 whole entry, looked up): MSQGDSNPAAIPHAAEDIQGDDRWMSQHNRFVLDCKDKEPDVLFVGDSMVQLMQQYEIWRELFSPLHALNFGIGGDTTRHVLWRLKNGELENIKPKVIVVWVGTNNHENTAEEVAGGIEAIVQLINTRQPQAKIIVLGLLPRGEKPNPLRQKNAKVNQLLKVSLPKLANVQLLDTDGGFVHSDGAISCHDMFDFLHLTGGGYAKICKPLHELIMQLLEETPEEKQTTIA
# Apaf1 inhib – inhibitors of human Apaf-1 apoptosome, primary screen, biochemical, DEVD-Rh110 fluorescence, uHTS; Apoptotic protease-activating factor 1 (Homo sapiens), O14727; reconstituted apoptosome caspase-3 activity; inhibition, % at 20 µM; hit rate 0.71% among 330,000; AID 489030, 2010; active means inhibition of at least 40% at 20 µM
#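 System: Apoptosome proteins | Medium: Hepes pH 7.5 with detergent and BSA | Also added: Cytochrome c trigger plus (Z-DEVD)2-Rh110 caspase-3 substrate | Incubation: 30 min compound preincubation, 50 min activation, room temperature | Detection: Rhodamine 110 fluorescence at Ex 480/Em 540 nm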
# PAFAH2 confirm – PAFAH2 enzyme inhibitors, confirmation, biochemical, fluorescence polarization, human | shares compounds with PAFAH2 inh | recombinant PAFAH2, FP-rhodamine activity probe | inhibition, % at 3.39 µM | hit rate 65% among 2,300;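 active means mean inhibition over three repeats above a set limit taken from the earlier primary screen, cut at about 30% in these data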;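 further: inhibitor blocks binding of rhodamine activity probe so polarization falls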
# Hits are given with their value; n = inactive; x = not tested or not shown; ! = not confirmed by another sample.
SMILES,PAFAH1B3 FP inh,pPAFAH inh,PAFAH2 inh,PAFAH1B2 FP inh,Apaf1 inhib,PAFAH2 confirm
Cc1cccc(-c2oc3ccccc3c2C#CCCO)c1,n,n,n,n,n,x
COc1ccc(C(=O)OCC(=O)Nc2cccc(S(=O)(=O)N3CCCCCC3)c2)cc1[N+](=O)[O-],n,x,38,n,x,n
O=C1Nc2ccc(F)cc2C12Nc1ccccc1-c1nnc(SCc3ccccc3)nc1O2 (stereo not drawn),n,n,n,n,n,x
COc1cc(OC)cc(-c2c(-c3ccc(F)cc3)c3cc(-c4cnc(OC)nc4)ccc3n2C)c1,n,n,n,n,n,x
O=C(COC(=O)c1cc(Cl)nc(Cl)c1)Nc1ccc(Cl)c(S(=O)(=O)N2CCOCC2)c1,n,n,n,n,n,x
COc1ccc(Cl)cc1/C=C/c1ccc2cccc(O)c2n1,n,n,n,n,n,x
CNc1c(NS(=O)(=O)c2ccc(OC)c(Cl)c2)c(=O)oc2ccccc12,n,n,n,n,n,x
O=C(O)CCSc1nnc(SCC(=O)NC2CCS(=O)(=O)C2)s1 (stereo not drawn),n,n,n,n,n,x
Cc1ccc2c(COC(=O)CNC(=O)c3ccco3)cc(=O)oc2c1C,n,n,n,n,n,x
CCC(=O)N1N=C(c2ccc(NS(=O)(=O)c3ccccc3)cc2)CC1c1ccco1 (stereo not drawn),n,n,n,n,n,x
Cc1sc2nc(SCC(=O)Nc3cccc(S(N)(=O)=O)c3)[nH]c(=O)c2c1C,n,n,35,n,n,n
CN(C)S(=O)(=O)c1cccc(C(=O)Nc2cc(S(=O)(=O)N3CCOCC3)ccc2O)c1,n,x,50,n,n,50
CN(C)S(=O)(=O)c1cccc(NC(=O)COc2ccccc2C(=O)NCc2ccccc2)c1,n,x,n,n,n,x
CCc1cccc(CC)c1NC(=O)COC(=O)c1ccc(F)c(S(=O)(=O)N(CC)CC)c1,n,n,30,n,n,n
O=C(COC(=O)c1ccc2c(c1)OCO2)NC1CCCCC1,n,n,89.1,n,n,81.9
COc1ccc(C(=O)OCC(=O)Nc2ccc(OC)c(S(=O)(=O)N3CCCCC3)c2)cc1[N+](=O)[O-],n,x,n,n,n,x
CC(=O)c1ccc(S(=O)(=O)Nc2c(C)nn(C)c2C)cc1,n,x,n,n,n,x
CCCCNC(=O)c1onc(CSc2ccccc2C)c1C(=O)O,n,n,30,n,n,35
CC(NC(=O)COC(=O)c1c[nH]c2ccccc12)c1ccccc1 (stereo not drawn),n,n,54.6,n,n,52.2
O=C(COC(=O)c1cccs1)Nc1cccc(Cl)c1,n,n,91,n,n,89
Nc1ccc(C(=O)OCc2nc3ccccc3[nH]2)cc1,n,n,88,n,n,79
N/C(=N\OC(=O)c1cccs1)c1cccc(Br)c1,n,n,47.2,n,n,42.2
COc1ccc(Cl)cc1C(=O)O/N=C(\N)c1ccc(Cl)cc1,n,n,n,n,n,x
CCN(CC)S(=O)(=O)c1ccc(/C=C/C(=O)OCC(=O)NNC(=O)c2ccc(OC)cc2)cc1,n,n,43.2,n,n,n
Cc1cccc(/C(N)=N/OC(=O)c2cccs2)c1,n,n,44.8,n,n,30.0
SMILES,PAFAH1B3 FP inh,pPAFAH inh,PAFAH2 inh,PAFAH1B2 FP inh,Apaf1 inhib,PAFAH2 confirm
CC(=O)Nc1ccc(Nc2nc(C)nc3c2oc2ccccc23)cc1,n,n,n,n,n,x
Cc1cc(C)c(S(=O)(=O)N(CC(=O)N2CCCC2)C2CCCCC2)c(C)c1,n,n,n,n,n,x
CC1CCCC(NC(=O)COC(=O)c2ccccc2[N+](=O)[O-])C1C (stereo not drawn),n,n,65.0,n,n,56.9
COc1ccc(Cl)cc1C(=O)NNC(=O)COC(=O)c1cccs1,n,n,n,n,n,x
O=C(COc1ccc(F)cc1F)N1CCCCCCC1,n,n,n,n,n,x
CC1=NN(c2ccccc2)C(=O)/C1=C/N(C)C,n,n,n,n,n,x
O=C(COC(=O)/C=C/c1ccccc1Cl)NCCc1ccc(Cl)cc1Cl,n,n,66,n,n,52
COc1cc(/C=C/C(=O)OCC(=O)Nc2cc(C)c(C)cc2[N+](=O)[O-])ccc1O,n,n,n,n,n,x
CN(C)CCCN(C(=O)c1ccc(S(=O)(=O)N(C)C2CCCCC2)cc1)c1nc2ccc(F)cc2s1,n,n,n,n,n,x
CCN(CC)S(=O)(=O)c1ccc(/C=C/C(=O)OCC(=O)NCc2ccc3c(c2)OCO3)cc1,n,n,47.9,n,n,30.1
COC(=O)c1noc(C)c1-c1ccnn1C(=O)c1ccc(C)cc1,n,n,54,n,n,33
Cn1ncc(Cl)c1C(=O)NNC(=O)Nc1cccc2ccccc12,n,x,n,n,n,x
CC(C)(C)c1ccc(-n2ncc3c2CCCC3NC(=O)CCCn2cncn2)cc1 (stereo not drawn),n,x,n,n,n,x
CCOC(=O)N1CCN(C(=O)c2ccccc2NC(=O)c2ccc(Br)cc2)CC1,n,n,44,n,n,n
CC(=O)c1cccc(NC(=O)COC(=O)c2cccs2)c1,n,n,81,n,n,77
C/C(N)=C(/C#N)C(=O)CSc1nnc(Nc2c(C)cccc2C)s1,n,n,31.8!,n,n,n
O=C(CN1CC(c2ccccc2)CC1=O)Nc1ccc2c(c1)OCO2 (stereo not drawn),n,n,31.9,n,n,n
COc1ccc(C(=O)n2nc(C)c(Br)c2C)cc1,n,n,31,n,n,n
CCN(CC)c1ccc(S(=O)(=O)N2CCOCC2)cc1NC(=O)COC(=O)/C=C/c1ccco1,n,x,54.8,n,x,42.4
CC(C)=CC(=O)OCC(=O)Nc1ccc(Cl)cn1,n,n,52,n,n,43
COc1cc(C(=O)NCc2nnc(SCC(=O)NCc3ccco3)o2)cc(OC)c1OC,n,n,n,n,n,x
CCS(=O)(=O)c1ccc(O)c(NC(=O)NC2CCCCC2)c1,n,n,81.0,n,n,64.2
O=C(COC(=O)C12CC3CC(CC(C3)C1)C2)Nc1ccc(OC(F)F)cc1,n,n,66.9,n,n,49.0
Cc1cccc(N2C(S)=C(C#N)C(=O)NC2c2ccco2)c1 (stereo not drawn),n,n,n,n,n,x
O=C(O)C1CSC(c2ccco2)N1 (stereo not drawn),n,n,31.8,n,n,n
COc1ccc(OC)c(/C=C2\Oc3cc(OCC(=O)N4CCC(C(=O)O)CC4)ccc3C2=O)c1,n,n,n,n,n,x
